What all share (assay type): functional
Experiment [1] has as its system Neisseria gonorrhoeae. As to the kind of experiment: Antibacterial activity against Neisseria gonorrhoeae assessed as susceptible isolates by disk agar diffusion method. The gist of the method: (§1)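 Clinical isolates were collected from sexually transmitted infections in New Caledonia over nearly 3 years. They were tested in vitro against conventional antibiotics by disk agar diffusion. Archival chromosomally mediated resistant isolates and 12 reference strains served as controls: WHO-C, -G, -L, -M, -O, -P and 07QA-01 to 07QA-06.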
On the technique in general: A growth-free zone around the sample is the usual read-out of agar diffusion tests.

In experiment [2] the test system is Neisseria gonorrhoeae. The experiment is described as follows: Antibacterial activity against Neisseria gonorrhoeae by disk agar diffusion method. Summed up: as §1
Experiment [3] relates to Neisseria gonorrhoeae. As to the kind of experiment: Antibacterial activity against Neisseria gonorrhoeae assessed as intermediate-resistant isolates by disk agar diffusion method. The gist of the method: (§2)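 Clinical N. gonorrhoeae isolates from sexually transmitted infections in New Caledonia, collected over about 3 years. Susceptibility to conventional antibiotics was tested by disk agar diffusion, and beta-lactamase production by nitrocefin discs. Archival chromosomally mediated resistant isolates and WHO reference strains (WHO-C, -G, -L, -M, -O, -P; 07QA-01 to -06) served as controls.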

Experiment [4] deals with Neisseria gonorrhoeae. The experiment is described as follows: Antibacterial activity against Neisseria gonorrhoeae harboring porB1a gene by disk agar diffusion method. Summed up: as §2
Experiment [5] concerns Neisseria gonorrhoeae. As to the kind of experiment: Antibacterial activity against Neisseria gonorrhoeae harboring wild-type GA gene by disk agar diffusion method. The gist of the method: as §2
Experiment [6] has as its system Neisseria gonorrhoeae. The experiment is described as follows: Antibacterial activity against Neisseria gonorrhoeae harboring porB1b and DA G101D mutant genes by disk agar diffusion method. The gist of the method:
as §2

The test system of experiment [7] is Neisseria gonorrhoeae. The experiment is described as follows: Antibacterial activity against Neisseria gonorrhoeae harboring GS A102S mutant gene by disk agar diffusion method. Summed up: as §2
The subject of experiment [8] is Neisseria gonorrhoeae. As to the kind of experiment: Antibacterial activity against Neisseria gonorrhoeae harboring ponA L421P mutant gene by disk agar diffusion method. The gist of the method:
as §2

Experiment [9] has as its system Neisseria gonorrhoeae. As to the kind of experiment: Antibacterial activity against Neisseria gonorrhoeae harboring wild-type ponA gene by disk agar diffusion method. Summed up: as §2
The test system of experiment [10] is Neisseria gonorrhoeae. As to the kind of experiment: Antibacterial activity against Neisseria gonorrhoeae harboring GS gene by disk agar diffusion method. Summed up:
as §2

For experiment [11], the system named is Neisseria gonorrhoeae. As to the kind of experiment: Antibacterial activity against Neisseria gonorrhoeae harboring KD gene by disk agar diffusion method. The gist of the method:
as §2

Experiment [12] relates to Neisseria gonorrhoeae. As to the kind of experiment: Antibacterial activity against Neisseria gonorrhoeae harboring wild-type GA and wild-type penA genes by Etest method. The gist of the method: (§3)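 Penicillin G MIC (µg/ml) by E-test gradient strip on chocolate agar plus PolyVitex, read where the inhibition zone meets the strip. Test organisms were clinical gonococcal isolates from New Caledonia, grouped by genotype. Archival chromosomally mediated resistant isolates and 12 WHO reference strains served as controls.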

Experiment [13] deals with Neisseria gonorrhoeae. As to the kind of experiment: Antibacterial activity against Neisseria gonorrhoeae harboring wild-type GA and Asp-345a insertion in penA genes by Etest method. The gist of the method:
as §3

The subject of experiment [14] is Neisseria gonorrhoeae. The experiment is described as follows: Antibacterial activity against Neisseria gonorrhoeae harboring wild-type penA and DA G101D mutant genes by Etest method. Summed up: as §3
In experiment [15] the test system is Neisseria gonorrhoeae. The experiment is described as follows: Antibacterial activity against Neisseria gonorrhoeae harboring Asp-345a insertion in penA and DA G101D mutant genes by Etest method. The gist of the method: as §3
For experiment [16], the system named is Neisseria gonorrhoeae. As to the kind of experiment: Antibacterial activity against Neisseria gonorrhoeae harboring wild-type penA and GS A102S mutant genes by Etest method. Summed up: as §3
Experiment [17] concerns Neisseria gonorrhoeae. As to the kind of experiment: Antibacterial activity against Neisseria gonorrhoeae harboring wild-type penA and porB1a genes by Etest method. Summed up:
as §3

The subject of experiment [18] is Neisseria gonorrhoeae. As to the kind of experiment: Antibacterial activity against Neisseria gonorrhoeae harboring Asp-345a insertion in penA and porB1a genes by Etest method. The gist of the method: as §3

SMILES strings stand for the structures. In brackets after ≈: the same amount, converted by molar mass.

This passage reports Activity and MIC results from ChEMBL document CHEMBL1671866, “Genotyping as a tool for antibiotic resistance surveillance of Neisseria gonorrhoeae in New Caledonia: evidence of a novel genotype associated with reduced penicillin susceptibility” (2008).

In general, MIC refers to the lowest concentration that inhibits growth of the organism.

With `CC1(C)S[C@@H]2[C@H](NC(=O)Cc3ccccc3)C(=O)N2[C@H]1C(=O)O` [PENICILLIN G], the results for the Activity in the experiment on Neisseria gonorrhoeae [1] and with Neisseria gonorrhoeae [3] were 60.1% and 39.9%, respectively. The MIC against Neisseria gonorrhoeae [2] came out at 0.064 µg/mL (≈ 0.191 µM); against Neisseria gonorrhoeae [4], 0.031 µg/mL (≈ 0.0927 µM); against Neisseria gonorrhoeae [5], 0.037 µg/mL (≈ 0.111 µM); in the experiment on Neisseria gonorrhoeae [6], 0.016 µg/mL (≈ 0.0478 µM); in the experiment on Neisseria gonorrhoeae [7] it was 0.155 µg/mL (≈ 0.464 µM); against Neisseria gonorrhoeae [8], 0.059 µg/mL (≈ 0.176 µM). In addition, the MIC is 0.067 µg/mL (≈ 0.2 µM) in the experiment on Neisseria gonorrhoeae [9]; 0.63 µg/mL (≈ 1.88 µM) in the experiment with Neisseria gonorrhoeae [10]; 1 µg/mL (≈ 2.99 µM) in the experiment on Neisseria gonorrhoeae [11]; 0.017 µg/mL (≈ 0.0508 µM) against Neisseria gonorrhoeae [12]; 0.081 µg/mL (≈ 0.242 µM) with Neisseria gonorrhoeae [13]; 0.016 µg/mL (≈ 0.0478 µM) with Neisseria gonorrhoeae [14]. The MIC was found to be 0.133 µg/mL (≈ 0.398 µM) in the experiment on Neisseria gonorrhoeae [15], 0.156 µg/mL (≈ 0.467 µM) in the experiment with Neisseria gonorrhoeae [16], 0.011 µg/mL (≈ 0.0329 µM) against Neisseria gonorrhoeae [17] and 0.07 µg/mL (≈ 0.209 µM) in the experiment on Neisseria gonorrhoeae [18].
